Experimental data reported in ChEMBL document CHEMBL5096242, “Structure-Activity Studies of 1H-Imidazo[4,5-c]quinolin-4-amine Derivatives as A3 Adenosine Receptor Positive Allosteric Modulators” (J Med Chem, 2022).
Converted amounts (≈) assume the structure as drawn.

Tests used:
[1] = Stability of the compound in simulated gastric fluid at pH 1 to 2 assessed as compound remaining at 120 mins by LC-MS/MS analysis; conditions: simulated gi fluid, pH 1, 2 h
[2] = simulated gi fluid, pH 1, 2 h
[3] = Stability in human plasma assessed as compound remaining and measured after 120 mins by LC-MS/MS analysis; conditions: 2 h
[4] = Stability in mouse plasma assessed as compound remaining and measured after 120 mins by LC-MS/MS analysis; conditions: 2 h
[5] = Stability in mouse plasma assessed as half life and measured after 120 mins by LC-MS/MS analysis; conditions: 2 h
Mu-type opioid receptor = Mu-type opioid receptor (Homo sapiens, UniProt P35372); test: Displacement of [3H]-DAMGO from human MOR receptor expressed in human HEK293 cell membrane incubated for 90 mins by radioligand binding assay
[6] = target: Sodium-dependent dopamine transporter (Homo sapiens, UniProt Q01959); test: Displacement of [3H]-Win35428 from human DAT receptor expressed in human HEK293T cell membrane incubated for 90 mins by radioligand binding assay
Cytochrome P450 1A2 = target: T1, Cytochrome P450 1A2 (Homo sapiens, UniProt P05177); test: Inhibition of CYP1A2 in human liver Microsome using phenacetin as substrate in presence of NADPH by LC-MS/MS analysis
T1 sequence (P05177 whole entry): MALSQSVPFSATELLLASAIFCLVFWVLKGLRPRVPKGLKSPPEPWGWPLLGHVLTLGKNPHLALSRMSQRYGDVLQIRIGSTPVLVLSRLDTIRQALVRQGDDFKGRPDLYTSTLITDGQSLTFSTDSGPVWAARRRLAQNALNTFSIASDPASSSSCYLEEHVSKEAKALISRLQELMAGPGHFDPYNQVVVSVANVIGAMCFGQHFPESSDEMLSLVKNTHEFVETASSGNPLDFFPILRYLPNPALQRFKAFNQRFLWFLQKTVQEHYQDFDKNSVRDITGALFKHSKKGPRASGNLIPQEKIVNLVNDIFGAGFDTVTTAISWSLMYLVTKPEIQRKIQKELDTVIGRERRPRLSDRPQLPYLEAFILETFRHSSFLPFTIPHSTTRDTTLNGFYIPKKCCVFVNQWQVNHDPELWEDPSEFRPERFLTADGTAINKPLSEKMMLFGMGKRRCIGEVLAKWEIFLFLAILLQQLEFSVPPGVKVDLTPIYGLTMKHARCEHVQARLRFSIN

Cytochrome P450 2D6 = Cytochrome P450 2D6 (Homo sapiens, UniProt P10635); test: Inhibition of CYP2D6 in human liver Microsome using dextromethorphan as substrate in presence of NADPH by LC-MS/MS analysis
[7] = Inhibition of CYP2C9 in rat liver Microsome using phenacetin as substrate in presence of NADPH by LC-MS/MS analysis
[8] = Inhibition of CYP2C9 in mouse liver Microsome using phenacetin as substrate in presence of NADPH by LC-MS/MS analysis
[9] = target: Cytochrome P450 1A2 (Homo sapiens) (UniProt P05177)
[10] = target: Cytochrome P450 1A2 (Homo sapiens) (UniProt P05177); remark: listed apart in the source
[11] = target: T2, Adenosine receptor A3 (Homo sapiens) (UniProt P0DMS8); test: Positive allosteric modulator activity in wild type human A3AR opioid receptor stably expressed in human HEK293 cell membrane assessed as increase in CI-IB-MECA induced [35S]GTPGAgammaS binding to receptor at 10 uM preincubated for 1 hrs with CI-IB-MECA further incubated with [35S]GTPGAgammaS for …; format: cell membranes; conditions: filed as positive allosteric modulator, time 3.0 hrs
T2 sequence (whole entry): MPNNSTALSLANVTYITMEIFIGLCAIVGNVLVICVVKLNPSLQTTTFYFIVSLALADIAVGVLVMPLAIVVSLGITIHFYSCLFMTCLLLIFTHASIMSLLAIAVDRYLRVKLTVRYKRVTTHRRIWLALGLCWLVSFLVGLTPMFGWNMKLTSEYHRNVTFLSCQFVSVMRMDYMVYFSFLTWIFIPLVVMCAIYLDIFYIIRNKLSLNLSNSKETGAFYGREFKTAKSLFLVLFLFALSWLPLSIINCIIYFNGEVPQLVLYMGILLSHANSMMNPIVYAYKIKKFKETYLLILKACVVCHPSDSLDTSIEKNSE

[12] = target: Sigma non-opioid intracellular receptor 1 (Homo sapiens, UniProt Q99720); test: Displacement of [3H]-LSD from human sigma1 receptor expressed in human HEK293T cell membrane incubated for 90 mins by radioligand binding assay
[13] = target: Sigma intracellular receptor 2 (Homo sapiens, UniProt Q5BJF2); test: Displacement of [3H]-DTG from human sigma2 receptor expressed in human HEK293T cell membrane incubated for 90 mins by radioligand binding assay
D(3) dopamine receptor = D(3) dopamine receptor (Homo sapiens, UniProt P35462); test: Displacement of [3H]-N-methylspiperone from human D3 receptor expressed in human HEK293T cell membrane incubated for 90 mins by radioligand binding assay
Translocator protein = Translocator protein (Homo sapiens, UniProt P30536); test: Inhibition of human TPSO receptor expressed in human HEK293T cell membrane incubated for 90 mins by radioligand binding assay
[14] = Stability in rat plasma assessed as compound remaining and measured after 120 mins by LC-MS/MS analysis; conditions: 2 h
Adenosine receptor A3 = target: T3, Adenosine receptor A3 (Homo sapiens, UniProt P0DMS8)
T3 sequence (P0DMS8 whole entry): T2 sequence (whole entry)

[15] = target: 5-hydroxytryptamine receptor 2B (Homo sapiens, UniProt P41595); test: Displacement of [3H]-LSD from human 5HT2B expressed in human HEK293 cell membrane incubated for 90 mins by radioligand binding assay; format: cell membranes
Procedure, shortened: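 Off-target panel run by the NIMH PDSP. Each derivative was first screened at 10 μM in radioligand binding.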

[16] = Protein binding in human plasma assessed as bound fraction at 10 uM and measured for 5 hrs by LC-MS/MS based dialysis analysis
[17] = Protein binding in mouse plasma assessed as bound fraction at 10 uM and measured for 5 hrs by LC-MS/MS based dialysis analysis
[18] = Stability of the compound in simulated intestinal fluid at pH 6 to 8 assessed as compound remaining at 120 mins by LC-MS/MS analysis; conditions: simulated gi fluid, pH 6, 2 h
[19] = Stability in human plasma assessed as half life and measured after 120 mins by LC-MS/MS analysis; conditions: 2 h
[20] = Stability in rat plasma assessed as half life and measured after 120 mins by LC-MS/MS analysis; conditions: 2 h
[21] = Microsomal stability in human liver microsomes assessed as parent compound remaining at 3 uM incubated for 120 mins by LC-MS/MS analysis; conditions: 2 h
[22] = Microsomal stability in rat liver microsomes assessed as parent compound remaining at 3 uM incubated for 120 mins by LC-MS/MS analysis; conditions: 2 h
[23] = Microsomal stability in mouse liver microsomes assessed as parent compound remaining at 3 uM incubated for 120 mins by LC-MS/MS analysis; conditions: 2 h
[24] = Protein binding in rat plasma assessed as bound fraction at 10 uM and measured for 5 hrs by LC-MS/MS based dialysis analysis
[25] = target: Voltage-gated inwardly rectifying potassium channel KCNH2 (Homo sapiens, UniProt Q12809); test: Inhibition of human ERG stably transfected in HEK293 cells incubated for 2 hrs by TAMRA fluorescence polarization assay
[26] = Aqueous solubility of compound at pH 7.4 by PDA spectrophotometric analysis; conditions: buffer
[27] = Half life in Wistar rat at 3 mg/kg, po and measured upto 24 hrs; conditions: in vivo
[28] = Half life in Wistar rat at 10 mg/kg, po and measured upto 24 hrs; conditions: in vivo
[29] = Half life in Wistar rat at 0.5 mg/kg, iv and measured upto 24 hrs; format: ADME, organism-based; conditions: in vivo
Procedure, shortened: (§1)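 Fasted male Wistar rats (RccHan:WIST), 6–10 weeks old at acclimation, three per group. Dosing was 0.5 mg/kg i.v. in DMSO:20% HPBCD (10:90), or 1, 3 and 10 mg/kg by oral gavage in DMSO:Kolliphor EL:PBS (15:15:70). Jugular blood was taken at 0.083–24 h (stated for i.v.) into heparin, and plasma was frozen at −70 °C. Parameters came from non-compartmental analysis.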

[30] = Cmax in Wistar rat plasma at 10 mg/kg, po and measured after 2 hrs; format: ADME, organism-based; set-up: time 2 hrs, dose 10 mg/kg, route po; conditions: in vivo; procedure, shortened: as §1
[31] = Tmax in Wistar rat plasma at 1 to 10 mg/kg, po and measured after 2 hrs; format: ADME, organism-based; conditions: dose 1-10 mg/kg; procedure, shortened: as §1
[32] = Clearance in Wistar rat plasma at 3 mg/kg, po and measured upto 24 hrs; format: ADME, organism-based; procedure, shortened: as §1
[33] = Clearance in Wistar rat plasma at 10 mg/kg, po and measured upto 24 hrs; format: ADME, organism-based; procedure, shortened: as §1
[34] = Clearance in Wistar rat plasma at 1 mg/kg, po and measured upto 24 hrs; format: ADME, organism-based; procedure, shortened: as §1
[35] = Clearance in Wistar rat assessed as parent compound remaining at 3 mg/kg, po and measured upto 24 hrs; format: ADME, organism-based; conditions: in vivo; procedure, shortened: as §1
[36] = MRT in Wistar rat at 1 mg/kg, po and measured upto 24 hrs; format: ADME, organism-based; conditions: plasma, 3 mg/kg, in the assay text read “3 mg/kg” for “1 mg/kg”; procedure, shortened: as §1
[37] = Permeability across apical to basolateral side in human Caco-2 cells assessed as compound recovery at 10 uM measured upto 120 mins by LC-MS/MS analysis; format: ADME, cell-based; conditions: caco-2, 2 h
[38] = Permeability across basolateral to apical side in human Caco-2 cells assessed as compound recovery at 10 uM measured upto 120 mins by LC-MS/MS analysis; format: ADME, cell-based; conditions: caco-2, 2 h
[39] = simulated gi fluid, pH 6, 2 h
[40] = human, microsomes, 2 h, 3 µM
[41] = rat, microsomes, 2 h, 3 µM
[42] = mouse, microsomes, 2 h, 3 µM
in vivo [43] = conditions: Wistar, rat, po, 3 mg/kg
in vivo [44] = conditions: Wistar, rat, po, 10 mg/kg

D(3) dopamine receptor, sequence (P35462 whole entry): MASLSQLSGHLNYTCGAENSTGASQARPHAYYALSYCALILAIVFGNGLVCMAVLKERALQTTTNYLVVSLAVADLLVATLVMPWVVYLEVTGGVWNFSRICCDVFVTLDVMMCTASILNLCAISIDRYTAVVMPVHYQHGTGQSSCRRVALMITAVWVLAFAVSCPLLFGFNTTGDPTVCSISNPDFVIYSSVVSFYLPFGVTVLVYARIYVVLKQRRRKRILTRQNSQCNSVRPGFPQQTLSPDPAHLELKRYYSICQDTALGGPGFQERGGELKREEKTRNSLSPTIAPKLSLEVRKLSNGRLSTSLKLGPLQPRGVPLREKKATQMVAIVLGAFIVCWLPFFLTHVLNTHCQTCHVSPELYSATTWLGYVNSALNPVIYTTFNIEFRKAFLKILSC
Sigma intracellular receptor 2, sequence (Q5BJF2 whole entry): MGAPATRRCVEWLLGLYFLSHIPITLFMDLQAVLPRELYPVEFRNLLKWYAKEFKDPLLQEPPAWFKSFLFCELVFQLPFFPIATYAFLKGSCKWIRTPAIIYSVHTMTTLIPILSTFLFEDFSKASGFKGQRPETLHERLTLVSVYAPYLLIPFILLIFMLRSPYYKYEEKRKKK
Sigma non-opioid intracellular receptor 1, sequence (Q99720 whole entry): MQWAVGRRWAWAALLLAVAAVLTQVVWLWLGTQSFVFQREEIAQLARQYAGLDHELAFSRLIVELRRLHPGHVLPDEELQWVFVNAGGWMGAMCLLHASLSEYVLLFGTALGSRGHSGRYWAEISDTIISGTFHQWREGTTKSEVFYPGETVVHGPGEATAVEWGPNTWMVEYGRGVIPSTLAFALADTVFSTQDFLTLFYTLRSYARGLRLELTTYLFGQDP
5-hydroxytryptamine receptor 2B, sequence (P41595 whole entry): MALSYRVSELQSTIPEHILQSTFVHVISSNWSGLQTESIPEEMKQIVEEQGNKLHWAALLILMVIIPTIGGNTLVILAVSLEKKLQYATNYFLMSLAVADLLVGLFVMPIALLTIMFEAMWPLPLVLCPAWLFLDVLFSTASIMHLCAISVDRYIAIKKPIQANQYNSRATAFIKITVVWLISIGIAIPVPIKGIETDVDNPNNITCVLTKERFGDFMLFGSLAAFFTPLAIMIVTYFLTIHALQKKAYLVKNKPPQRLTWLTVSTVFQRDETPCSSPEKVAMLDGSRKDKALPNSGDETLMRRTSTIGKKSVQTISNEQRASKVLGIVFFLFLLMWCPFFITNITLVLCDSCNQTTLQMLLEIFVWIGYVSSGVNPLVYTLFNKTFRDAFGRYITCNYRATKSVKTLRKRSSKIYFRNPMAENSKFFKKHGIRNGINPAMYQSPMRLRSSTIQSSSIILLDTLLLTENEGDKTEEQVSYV
Mu-type opioid receptor, sequence (P35372 whole entry): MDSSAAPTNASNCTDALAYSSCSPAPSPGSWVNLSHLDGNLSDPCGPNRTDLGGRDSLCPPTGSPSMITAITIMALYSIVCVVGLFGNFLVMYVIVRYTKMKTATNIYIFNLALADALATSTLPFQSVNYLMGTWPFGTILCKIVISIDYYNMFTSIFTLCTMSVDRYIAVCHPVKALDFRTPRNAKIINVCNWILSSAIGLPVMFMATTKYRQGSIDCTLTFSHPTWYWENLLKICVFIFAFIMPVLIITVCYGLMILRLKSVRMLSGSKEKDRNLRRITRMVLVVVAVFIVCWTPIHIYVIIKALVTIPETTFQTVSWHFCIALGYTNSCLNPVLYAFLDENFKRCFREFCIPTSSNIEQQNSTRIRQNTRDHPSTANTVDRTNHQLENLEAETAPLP
Cytochrome P450 2D6, sequence (P10635 whole entry): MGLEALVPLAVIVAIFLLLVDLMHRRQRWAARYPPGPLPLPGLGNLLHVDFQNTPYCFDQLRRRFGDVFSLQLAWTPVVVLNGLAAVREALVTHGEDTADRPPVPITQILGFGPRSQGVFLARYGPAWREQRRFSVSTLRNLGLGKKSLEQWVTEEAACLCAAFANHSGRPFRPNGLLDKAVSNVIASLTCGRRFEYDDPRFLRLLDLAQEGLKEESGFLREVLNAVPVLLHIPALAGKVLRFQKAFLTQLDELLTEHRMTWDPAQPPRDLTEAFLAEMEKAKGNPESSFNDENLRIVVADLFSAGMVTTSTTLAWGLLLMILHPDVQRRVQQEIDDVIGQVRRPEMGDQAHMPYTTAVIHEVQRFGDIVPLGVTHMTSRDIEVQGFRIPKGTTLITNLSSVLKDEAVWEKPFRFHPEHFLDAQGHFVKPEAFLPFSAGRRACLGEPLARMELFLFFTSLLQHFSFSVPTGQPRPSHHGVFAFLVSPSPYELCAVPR
Sodium-dependent dopamine transporter, sequence (Q01959 whole entry): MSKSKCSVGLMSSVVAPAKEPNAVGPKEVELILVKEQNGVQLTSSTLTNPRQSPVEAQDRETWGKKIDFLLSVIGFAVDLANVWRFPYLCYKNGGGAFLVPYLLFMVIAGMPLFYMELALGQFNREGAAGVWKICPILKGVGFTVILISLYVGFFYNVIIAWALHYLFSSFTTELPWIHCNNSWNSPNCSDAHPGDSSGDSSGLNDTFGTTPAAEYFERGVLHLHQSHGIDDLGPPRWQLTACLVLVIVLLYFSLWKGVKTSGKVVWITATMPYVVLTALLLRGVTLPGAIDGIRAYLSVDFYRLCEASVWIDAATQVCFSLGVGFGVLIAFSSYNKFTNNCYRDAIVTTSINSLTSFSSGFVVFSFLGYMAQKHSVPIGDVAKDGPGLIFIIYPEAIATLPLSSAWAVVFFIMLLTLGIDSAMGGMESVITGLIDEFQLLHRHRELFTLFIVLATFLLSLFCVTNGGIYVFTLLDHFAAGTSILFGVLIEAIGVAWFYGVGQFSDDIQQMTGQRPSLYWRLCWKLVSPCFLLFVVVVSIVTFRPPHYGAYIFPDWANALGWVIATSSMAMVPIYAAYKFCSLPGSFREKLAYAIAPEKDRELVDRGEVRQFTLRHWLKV
Translocator protein, sequence (P30536 whole entry): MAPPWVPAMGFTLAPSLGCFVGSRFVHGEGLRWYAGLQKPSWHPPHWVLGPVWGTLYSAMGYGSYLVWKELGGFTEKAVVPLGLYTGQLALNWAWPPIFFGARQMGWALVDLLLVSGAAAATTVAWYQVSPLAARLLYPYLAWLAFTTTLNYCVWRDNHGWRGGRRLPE
Voltage-gated inwardly rectifying potassium channel KCNH2, sequence (Q12809 whole entry): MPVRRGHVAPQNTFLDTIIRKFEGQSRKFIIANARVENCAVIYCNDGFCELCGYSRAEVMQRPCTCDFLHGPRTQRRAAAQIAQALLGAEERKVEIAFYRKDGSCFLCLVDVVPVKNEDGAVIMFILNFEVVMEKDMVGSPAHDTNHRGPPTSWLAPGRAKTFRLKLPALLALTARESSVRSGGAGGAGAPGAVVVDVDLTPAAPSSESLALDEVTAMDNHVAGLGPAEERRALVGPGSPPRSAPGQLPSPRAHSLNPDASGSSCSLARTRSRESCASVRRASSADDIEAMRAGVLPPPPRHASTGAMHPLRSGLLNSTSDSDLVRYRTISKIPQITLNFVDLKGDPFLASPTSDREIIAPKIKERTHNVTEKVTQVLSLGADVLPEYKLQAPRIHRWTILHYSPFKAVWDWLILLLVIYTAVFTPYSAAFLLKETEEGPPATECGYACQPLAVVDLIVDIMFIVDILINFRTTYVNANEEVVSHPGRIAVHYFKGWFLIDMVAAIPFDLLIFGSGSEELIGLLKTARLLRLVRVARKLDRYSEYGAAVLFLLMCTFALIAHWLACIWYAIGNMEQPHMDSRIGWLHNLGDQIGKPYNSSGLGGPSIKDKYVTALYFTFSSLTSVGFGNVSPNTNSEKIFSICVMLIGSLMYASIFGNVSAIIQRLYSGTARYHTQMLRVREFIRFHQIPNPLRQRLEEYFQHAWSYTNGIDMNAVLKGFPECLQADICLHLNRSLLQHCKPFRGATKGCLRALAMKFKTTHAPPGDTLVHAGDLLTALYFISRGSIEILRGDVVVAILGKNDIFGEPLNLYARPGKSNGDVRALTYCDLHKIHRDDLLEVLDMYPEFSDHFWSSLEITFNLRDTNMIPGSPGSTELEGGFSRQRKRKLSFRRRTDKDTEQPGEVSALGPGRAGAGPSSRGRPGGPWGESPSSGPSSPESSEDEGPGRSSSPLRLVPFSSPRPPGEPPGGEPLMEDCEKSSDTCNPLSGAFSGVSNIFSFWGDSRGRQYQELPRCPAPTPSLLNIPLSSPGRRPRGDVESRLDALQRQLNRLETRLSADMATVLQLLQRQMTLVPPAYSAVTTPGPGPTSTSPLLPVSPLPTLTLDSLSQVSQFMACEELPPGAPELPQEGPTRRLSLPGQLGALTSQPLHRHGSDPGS

## COc1ccc2[nH]c([S+]([O-])Cc3ncc(C)c(OC)c3C)nc2c1 (stereo unspecified) [OMEPRAZOLE]
[1]
  Stability: 0%
[2]
  t1/2: 0.255 h

## CCN(CC)CCOC(=O)c1ccc(N)cc1 [PROCAINE]
[3]
  Stability: 0%
[4]
  Stability: 0%
[5]
  t1/2: 0.00183 h

## Clc1ccc(Nc2nc3ccccc3c3[nH]c([C@@H]4C[C@@H]5CCC[C@@H](C5)C4)nc23)cc1Cl
Mu-type opioid receptor
  Ki: 7.22 µM
[6]
  Ki: 0.467 µM

## Clc1ccc(COC(Cn2ccnc2)c2ccc(Cl)cc2Cl)c(Cl)c1 (stereo unspecified) [MICONAZOLE]
Cytochrome P450 1A2
  IC50: 4.55 µM
Cytochrome P450 2D6
  IC50: 1.64 µM
[7]
  IC50: 38 µM
[8]
  IC50: 38 µM
[9]
  IC50: 4.55 µM
[10]
  IC50: 4.55 µM

## Clc1ccc(Nc2nc3ccccc3c3[nH]c(C4CC5C=CC4CC5)nc23)cc1Cl (racemic)
[11]
  Activity: 100%

## Clc1ccc(Nc2nc3ccccc3c3[nH]c(C4CCCCCCCC4)nc23)cc1Cl
[12]
  Ki: 5.15 µM
[13]
  Ki: 0.907 µM

## Ic1ccc(Nc2nc3ccccc3c3[nH]c(C4CCCCC4)nc23)cc1
D(3) dopamine receptor
  Ki: 0.846 µM

## Clc1ccc(Nc2nc3ccccc3c3[nH]c(C4CCCCCCCCCCC4)nc23)cc1Cl
D(3) dopamine receptor
  Ki: 7.63 µM

## Clc1ccc(Nc2nc3ccccc3c3[nH]c(C4CCCCCCCCCC4)nc23)cc1Cl
D(3) dopamine receptor
  Ki: 5.28 µM

## CCCC(CCC)c1nc2c(Nc3ccc(I)cc3)nc3ccccc3c2[nH]1
[13]
  Ki: 0.891 µM
Translocator protein
  Ki: 0.123 µM

## COc1ccc([C@@H]2Sc3ccccc3N(CCN(C)C)C(=O)[C@@H]2OC(C)=O)cc1 [DILTIAZEM]
[14]
  Stability: 83.9%

## Clc1ccc(Nc2nc3ccccc3c3[nH]c(C4CCCCC4)nc23)cc1Cl
Adenosine receptor A3
  Ki: 2 µM

## CCCC(CCC)c1nc2c(Nc3ccc(Cl)c(Cl)c3)nc3ccccc3c2[nH]1
[15]
  Ki: 1.36 µM
[12]
  Ki: 1.48 µM
[13]
  Ki: 1.36 µM

## CC(=O)CC(c1ccccc1)c1c(O)c2ccccc2oc1=O (stereo unspecified) [WARFARIN]
[16]
  PPB: 96.3%
[17]
  PPB: 83.6%

## Clc1ccc(Nc2nc3ccccc3c3[nH]c(C4CCC=CCC4)nc23)cc1Cl
[12]
  Ki: 4.64 µM
[13]
  Ki: 0.575 µM
[18]
  Stability: 100%
[1]
  Stability: 69.1%
[3]
  Stability: 69.7%
[14]
  Stability: 88.7%
[4]
  Stability: 83.5%
[19]
  t1/2: 2.65 h
[20]
  t1/2: 9.67 h
[5]
  t1/2: 11.6 h
Cytochrome P450 1A2
  IC50: 6.99 µM
[21]
  Stability: 81.2%
[22]
  Stability: 52.1%
[23]
  Stability: 76.4%
[24]
  PPB: 99.1%
[25]
  IC50: 6.06 µM
[26]
  solubility: 0.39 µg/mL (≈ 0.921 µM)
[27]
  t1/2: 1.29 h
[28]
  t1/2: 2.6 h
[29]
  t1/2: 2.38 h
[30]
  Cmax: 1780 ng/mL
[31]
  Tmax: 2 h
[32]
  CL/F: 26.3 mL/min/kg
[33]
  CL/F: 16.2 mL/min/kg
[34]
  CL/F: 7.45 mL/min/kg
[35]
  remaining at 24 h: 50%
[36]
  MRT: 3.98 h
[37]
  permeability: 48.1%
[38]
  permeability: 78%
[9]
  IC50: 6.99 µM
[10]
  IC50: 6.99 µM
[39]
  t1/2: 9.55 h
[2]
  t1/2: 3.4 h
[40]
  t1/2: 3.33 h
[41]
  t1/2: 1.17 h
[42]
  t1/2: 3.23 h
In vivo [43]
  bioavailability at 24 h: 28.7%
In vivo [44]
  bioavailability at 24 h: 47.5%
